# Compounds with a hit are over-represented: about 3% of the library has one in this group of screens.
# AI-2 QS mod = modulators of Vibrio harveyi AI-2 quorum sensing system | Vibrio harveyi JMH597 AI-2 luminescence/OD600 ratio, 9 h; active compounds read low; strain lacks LuxN and CqsS sensors; 0 = neutral-control median | activity change, % at 7.5 µM | 300,000 compounds, 0.4% hits | AID 2094; in the data active means activity change below about -75%, passing the limit was not always enough;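 further: luminescence divided by OD600 gain over 9 h not by final OD600 alone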
# CR mimetic SO = lowers age-related superoxide in aged yeast cells. superoxide response (% of plate mean), % at 10 µM. AID 2690. S. cerevisiae aged cells, superoxide DHE fluorescence; active compounds read low. 330,000 compounds, 0.18% hits;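 active means superoxide response under a set limit, about three screen SD below normal, cut at about 65% in these data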;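 further: yeast aged for seven days with compound at 30 °C before DHE staining; 100% = average MFI of all compound-treated wells on the plate with controls excluded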
# V-ATPase pH = alters yeast V-ATPase proton transport | 350,000 compounds, 0.37% hits | S. cerevisiae, pHLuorin cytosolic pH fluorescence | response, % at 10 µM | AID 504577; in the data active means response mostly above about 7.3%, no sharp cut-off; inactive means mostly below about 5.4%; further: actives read high
# NRP1-CendR mod = alters CendR peptide binding to human NRP-1; O14786; FAM-RPARPAR peptide binding to NRP-1, fluorescence polarization; inhibition, % at 25 µM; 360,000 compounds, 0.85% hits;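 active means inhibition or corrected inhibition above about 18%, plus a signal ratio from 0.5 to 1.5, limit read from the data, passing the limit was not always enough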
# Target sequence (O14786 whole entry, looked up): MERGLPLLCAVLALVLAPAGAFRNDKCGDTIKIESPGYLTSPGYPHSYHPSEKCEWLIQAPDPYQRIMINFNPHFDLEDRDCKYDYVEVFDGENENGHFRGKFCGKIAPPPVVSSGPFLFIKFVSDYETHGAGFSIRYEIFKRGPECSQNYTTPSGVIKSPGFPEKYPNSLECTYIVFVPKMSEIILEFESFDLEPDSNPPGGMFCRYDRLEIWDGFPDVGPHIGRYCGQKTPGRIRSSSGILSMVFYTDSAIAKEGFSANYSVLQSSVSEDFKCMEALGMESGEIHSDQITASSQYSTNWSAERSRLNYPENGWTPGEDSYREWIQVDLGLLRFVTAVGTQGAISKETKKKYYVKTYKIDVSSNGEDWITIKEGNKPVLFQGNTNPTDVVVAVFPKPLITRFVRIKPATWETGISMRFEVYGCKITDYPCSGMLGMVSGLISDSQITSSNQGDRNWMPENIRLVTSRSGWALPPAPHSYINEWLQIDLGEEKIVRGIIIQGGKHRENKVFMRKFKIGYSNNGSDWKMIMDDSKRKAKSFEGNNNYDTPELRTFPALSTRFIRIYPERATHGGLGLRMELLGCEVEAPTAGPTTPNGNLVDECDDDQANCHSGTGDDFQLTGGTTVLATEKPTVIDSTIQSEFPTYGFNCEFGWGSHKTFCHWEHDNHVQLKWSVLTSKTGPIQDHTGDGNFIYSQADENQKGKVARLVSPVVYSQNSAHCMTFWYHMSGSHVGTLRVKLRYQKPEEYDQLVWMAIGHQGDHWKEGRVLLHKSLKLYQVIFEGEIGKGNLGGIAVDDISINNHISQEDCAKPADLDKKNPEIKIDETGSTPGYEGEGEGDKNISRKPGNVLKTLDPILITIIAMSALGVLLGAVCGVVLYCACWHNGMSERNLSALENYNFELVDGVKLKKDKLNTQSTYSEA
# HIF act = HIF pathway transcriptional activation; 300,000 compounds, 0.32% hits; activation, % at 7.5 µM (by protocol); U2OS HRE-luciferase reporter, luminescence; normalized: DMSO 0%, desferrioxamine 100%;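 active means mean activation of at least 10% of the iron chelator positive control signal, with at least half of replicates also reaching 10%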
# T cruzi repl = T. cruzi replication inhibition; T. cruzi beta-gal in NIH3T3, luminescence, 90 h; inhibition, % (concentration not given with the values); 300,000 compounds, 1.4% hits; AID 1885;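 active means mean inhibition across valid replicates above about 55%, limit read from the data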;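 further: signal also drops with host cell toxicity which is not excluded here; 0% = plate median of DMSO wells and 100% = zero luminescence signal; higher percent means less beta-gal luminescence so fewer parasites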
#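 Test system: β-gal T. cruzi (Tulahuen C4) inside NIH/3T3 cells / Quantity: 5,000 cells/well / Measured by: luminescence from GalScreen with 0.05% NP40, read after 60 min / Medium: DMEM plus 2% FBS / Measure: parasite load inhibition, % / Reagent: Tulahuen C4 trypomastigotes, 5000/well / Schedule: co-culture of at least 90 h after 3 h attachment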
# Starred values were filed as active, the others as inactive; ? = inconclusive; / = no result shown.
SMILES,AI-2 QS mod,CR mimetic SO,V-ATPase pH,NRP1-CendR mod,HIF act,T cruzi repl
CC[C@H]1c2[nH]c3ccccc3c2C[C@H]2C(=O)N(c3ccc(F)cc3)C(=O)N21,24,88,3,16,0,1
Cc1ccc2c(c1)c(=O)c1c3n2CCN(C(=O)CCl)C3CC1 (centres undefined),19,92,-2,26*,0,-6
CCNC(=O)c1ccc(NC(=O)CC2SC(N3CCCCC3)=NC2=O)cc1 (centres undefined),/,106,-2,0,/,/
Cc1cc(C(=O)N/N=C/c2ccc(-c3ccccc3Cl)o2)n[nH]1,42,109,0,-2,2,62*
O=C(N/N=C/c1c(O)ccc2ccccc12)Nc1ccccc1,-2,102,-2,/,0,2
S=C1NC2=C(CCCC2=C2SCCS2)C(c2ccccc2)N1 (centres undefined),38,102,0,4,69*,28
CC(=O)c1cc(C#N)c(Oc2cc(C)cc(C)c2)nc1C,10,82,-1,-11,0,11
COc1ccc(Cn2c3ccc(OC)cc3c3nc4ccccc4nc32)cc1,31,95,-2,49*,1,-2
CC(C)NC(=O)CS(=O)(=O)c1ccccc1,6,99,2,16,0,-11
COc1ccc(N2C(=O)C(Cl)=C(N3CCCC3)C2=O)cc1,8,105,1,1,1,-5
O=C(Nc1cc2c(cc1Br)OCCCO2)c1ccccc1,12,104,3,-1,3,9
O=C1C(Cl)=C(NS(=O)(=O)c2ccc([N+](=O)[O-])cc2)C(=O)c2ccccc21,8,187,-3,26*,0,11
COc1cc(OC)c(OC)cc1/C=N/Nc1nc2ccccc2[nH]1,9,93,-1,2,0,-25
CCOC(=O)/C(=C\c1ccccc1)C(=O)c1cc(C(C)=O)c(Nc2ccccc2)s1,21,94,0,-16,1,55*
Cc1ccc(C(=O)N/N=C\c2ccc([N+](=O)[O-])s2)cn1,1,105,-2,-10,-2,?
CCOC(=O)C1=C(C)NC2=C(C(=O)c3ccccc32)C1c1cccnc1 (centres undefined),10,106,-54,40*,0,17
COc1cccc(NC(=S)N(CCCN2CCOCC2)Cc2cn(C)c3ccccc23)c1,36,93,-1,-19,351*,-8
Cc1ccc2c(c1)-c1cc(C)nn1C(c1sccc1C)N2 (centres undefined),8,117,-4,27*,1,5
O=C(CCC(=O)Nc1ccc(Cl)cc1Cl)N/N=C/c1ccc([N+](=O)[O-])o1,?,118,/,14,1,60*
Clc1ccc2c(N/N=C/c3ccc(Br)cc3)ccnc2c1,16,134,1,-11,-1,47
COc1ccc(OC)c(C(=O)CCCCC(=O)c2cc(OC)ccc2OC)c1,/,/,0,-7,/,/
N#C/C(=C/c1ccc(N2CCOCC2)o1)c1ccc(Br)cc1,8,99,1,131,3,47
Oc1c(Br)cc2oc3c(c2c1CNCc1ccccc1)CCCC3,-20,92,4,-15,-3,-9
CCCCCOC(=O)CC(C(=O)OCCCCC)N1CCCCC1 (centres undefined),0,96,4,-2,0,1
O=C(N/N=C/c1ccc(O)c2ncccc12)c1cccc(Br)c1,-57,153,3,-2,2,60*
SMILES,AI-2 QS mod,CR mimetic SO,V-ATPase pH,NRP1-CendR mod,HIF act,T cruzi repl
CCOc1ccc2nc(NC(=O)C(NS(=O)(=O)c3cccs3)C(C)C)sc2c1 (centres undefined),5,110,5,0,0,24
Cc1cc(C(=O)N/N=C/c2ccc([N+](=O)[O-])s2)n[nH]1,-29,137,2,10,-1,57*
Cc1cc(-c2ccc(S(=O)(=O)N3CCN(c4ccc(F)cc4)CC3)s2)on1,7,105,-2,7,-1,2
CSc1nnc(NC(=O)c2ccc(C)c(S(=O)(=O)N3CCOCC3)c2)s1,6,99,-2,13,1,-9
CC(=O)N(C)Cc1ccc(C(=O)CCl)cc1,28,104,-2,7,-1,74*
CCOC(=O)CNC(=O)CSc1nnc(-c2ccccc2)c(-c2ccccc2)n1,-3,110,3,12,1,1
COc1ccc(C2CC(=O)N(CCCN(C)CCc3ccc(OC)c(OC)c3)C2)cc1 (centres undefined),6,109,-1,15,0,64*
Cc1cc(NC(=O)CCCS(=O)(=O)c2nc(-c3cccs3)cc(C(F)(F)F)n2)no1,9,100,-5,8,13*,-20
CCCCNc1c(-c2ccc(SC3CCCCC3)c(OC)c2)nc2ccc(Cl)cn12,9,103,1,-24,-1,70*
Cc1ccccc1NC(=O)CN(C)S(=O)(=O)c1ccc(-c2ccc(=O)[nH]n2)s1,10,139,-1,1,519*,10
Cc1ccc(NC(=O)c2cc(N3C(=O)C=CC3=O)ccc2N2CCOCC2)cc1,27,/,8,2,-5,59*
O=C(Nc1ccccc1N1CCOCC1)[C@@H]1O[C@H](CO)[C@H](O)[C@H](O)[C@H]1O,/,/,/,32*,/,/
C#C[C@]1(O)CC[C@H]2[C@@H]3CCc4cc(OC5CCCC5)ccc4[C@H]3CC[C@@]21C,33,106,-2,-3,0,55*
O=C(c1ccc[nH]1)N1O[C@@H]2C=C[C@H]1C2,/,92,-2,-26,/,/
O=S(=O)(c1ccc(NC(=S)NN=C(Cc2ccccc2)Cc2ccccc2)cc1)N1CCOCC1,43,100,-1,4,0,-6
COc1cccc2cc(C(C)N(CCCN3CCOCC3)C(=S)Nc3cccc(C)c3)oc12 (centres undefined),-17,71,0,39*,0,-4
O=C(NCCCN1CCCC1=O)c1cc(-c2ccc(F)cc2)nc2ccccc12,/,107,-4,-3,/,/
CCOC(=O)c1ccc(S(=O)(=O)NNC(=O)COc2ccccc2C)cc1,14,101,-3,-6,999*,-13
CCOC(=O)C1(Cc2ccc(Cl)cc2)CCN(Cc2ccon2)CC1,28,89,3,6,0,20
O=C(N/N=C/c1ccc[nH]1)c1cccc([N+](=O)[O-])c1,13,91,-3,23,0,-9
O=C(CCS(=O)(=O)c1ccccc1)N(CCCN1CCOCC1)c1nc2ccc(F)cc2s1,-10,104,-2,-8,3,63*
CC(=O)OCC1OC(OCc2cn(C[C@H]3CC[C@@H]([C@@H]4CC[C@H](Cn5cc(COC6OC(COC(C)=O)C(OC(C)=O)C(OC(C)=O)C6OC(C)=O)nn5)O4)O3)nn2)C(OC(C)=O)C(OC(C)=O)C1OC(C)=O (some centres undefined),13,103,-14,5,0,-6

# Screening results (PubChem)
